Test results taken from PubChem BioAssay AID719 (SRMLSC, 2007).
Hit rate of the full screen: of about 85,000 compounds, about 940 (1.1%) were called active. For the sample, actives were picked, then their nearest neighbours and some compounds at random. A number with no mark means an inactive call.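 Rule for the calls: active = viability at or below 50% in the single dose screen; inactive = viability above 50%.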

Experiment: antiproliferative effect on LL 47 fibroblasts – human, LL 47 cells, CellTiter-Glo luminescence, primary screen (AID 719);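 note: compound exposure lasted 72 h before the ATP readout; 100% = median luminescence of untreated cell-only wells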
Details: LL 47 human lung fibroblast viability, ATP luminescence; at 10 µM; hits give low values
Outline: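 Material: human LL 47 lung fibroblast cells; quantity: 1,150 cells/well; medium: IMEM plus 15% FBS; doses: 0.1% DMSO in all compound wells; timing: overnight attachment after seeding, then 72 h compound exposure at 37 °C; detection: CellTiter-Glo luminescence; measure: % viability of median cell-only signal; controls: cell-only wells, no compound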

SMILES	viability
Cc1ccc(NC(=S)NC(NC(=O)Cc2cccc3ccccc23)C(Cl)(Cl)Cl)cc1 (stereo not drawn)	49.6% (active)
CCOc1ccc(NS(=O)(=O)c2ccc(OCC(=O)NCCCOC)cc2)cc1	40.2% (active)
Cc1ccc(Nc2nnc(SCc3ccccc3)s2)cc1	102%
Cn1c(=O)n(C)c2cc(C(=O)Nc3ccc4c(c3)OCO4)ccc21	48.5% (active)
COc1ccc(C)cc1S(=O)(=O)NCCc1ccccc1	97.6%
CC1CCc2c(sc3nc4n(c(=O)c23)CCS4)C1 (stereo not drawn)	104%
CCCCOc1ccc(N(CC(=O)NCC2CCCO2)C(=O)CCC(=O)Nc2cc(C)ccn2)cc1 (stereo not drawn)	91.1%
CCCc1[nH]nc2c1C(c1ccc(OC)c(Cn3nc(C)c(Br)c3C)c1)C(C#N)=C(N)O2 (stereo not drawn)	95.9%
CC(C)c1nc2ccc(C(=O)O)cc2[nH]1	98.8%
COc1cccc(-c2nnc(NC(=O)c3ccc(S(=O)(=O)N(CC(C)C)CC(C)C)cc3)o2)c1	8.59% (active)
Cc1ccc(CN(C(=O)c2sc3ccccc3c2Cl)C2CCS(=O)(=O)C2)cc1 (stereo not drawn)	89.4%
CCC(=O)Nc1sc(C(=O)N2CCCCC2)c(C)c1C#N	98%
CCOC(=O)c1c(NC(=O)CCl)sc(C(=O)N(CC)CC)c1C	28% (active)
CCOc1cc(N2CCOCC2)c(OCC)cc1NC(=O)COc1cccc2cccnc12	31% (active)
C=C1c2cc(CC)ccc2NC(=O)N1c1ccc(C)cc1	102%
N=c1c2c3c(sc2nc2n1CCCCC2)CCCC3	102%
O=C(CCn1c(SCC(=O)c2ccccc2)nc2ccccc2c1=O)NCc1ccc(F)cc1	103%
c1ccc(-c2nc(NCc3ccco3)c3ccccc3n2)cc1	95.9%
OCCCN1c2ccccc2Nc2nnc(-c3ccccc3)cc21	89.3%
Cc1nn(Cc2ccccc2)c2c1C(c1ccccc1)C(C#N)=C(N)O2 (stereo not drawn)	98.6%
CCOc1ccc(Cn2nnc(C(=O)NCc3ccccc3)c2N)cc1	84.8%

SMILES	viability
CC(C)CNC(=O)CC(c1ccccc1)c1c(O)ccc2ccccc12 (stereo not drawn)	94.7%
C=CCn1c(SCC(=O)/C(C#N)=C(\C)N)nc2sc(C)c(C)c2c1=O	34.3% (active)
CCn1c(=O)c(=O)n(CC)c2cc(S(=O)(=O)N3CCc4ccccc43)ccc21	70.5%
O=C(NCCSCc1ccccc1)c1ccc(Cl)c(S(=O)(=O)N2CCOCC2)c1	92.8%
Cc1cc(=O)oc2cc(NC(=O)C3CC(=O)N(Cc4ccccc4)C3)ccc12 (stereo not drawn)	103%
CCCCC(C(=O)OCC(=O)c1ccc(OC)cc1)N1C(=O)c2ccccc2C1=O (stereo not drawn)	93.2%
CC(C)N1C(=S)SC(C)(C)C1n1oc(=O)n(-c2ccc(Cl)c(Cl)c2)c1=O (stereo not drawn)	87.5%
Cn1c2ccccc2c2c(C(=O)N3CCN(c4ccc(F)cc4)CC3)cn(C3CCCC3)c(=O)c21	85.9%
Cc1cccc(NC(=O)Nc2cccc(Oc3c(F)c(F)c(F)c(F)c3F)c2)c1	49.6% (active)
COC(=O)C1=C(C(=O)OC)C2(OC1c1ccc(Br)cc1)C(=O)c1ccccc1C2=O (stereo not drawn)	105%
O=C(c1cccc(S(=O)(=O)N2CCOCC2)c1)N1CCOCC1	104%
Cc1cc(NC(=O)CSc2nc(C(C)C)nc3sc4c(c23)CCC(C)C4)no1 (stereo not drawn)	10.9% (active)
CCCCCCc1cc2cc(-c3nnc(-c4cccc(OC)c4)o3)c(=O)oc2cc1O	64.8%
Cc1ccc(-c2noc(CSc3nnc(-c4ccncc4)n3-c3ccc(F)cc3)n2)cc1	80.8%
Cc1ccccc1-n1c(C)cc(/C=C2\NC(=O)NC2=O)c1C	77.2%
CCOc1ccc(NC(=O)C2CCCN(C(=O)Nc3ccccc3)C2)cc1 (stereo not drawn)	105%
CC1(C)CCc2nc(SCc3ccccc3)c(C#N)cc2C1	95.3%
CCOc1ccccc1NC(=O)C1CCCN(C(=O)Nc2ccccc2)C1 (stereo not drawn)	106%
O=C(Nc1cccc(F)c1)c1ccc(S(=O)(=O)N2CCCC2)cc1	109%
COc1ccccc1Nc1nc(N)nc(CN(C)C2CCCCC2)n1	94.3%
CCn1c(/C=C/c2ccc([N+](=O)[O-])o2)nc2ccccc2c1=O	9.18% (active)

SMILES	viability
Cc1cc(=O)oc2cc(OCC3CC(c4ccccc4Cl)=NO3)ccc12 (stereo not drawn)	47.8% (active)
COC(=O)c1cc(OC)ccc1-c1ccc(OC)cc1	90.1%
O=C1CCCCC(=O)c2ccccc2N1	96.7%
Cc1ccccc1CSCCNC(=O)c1ccc(Cl)c(S(=O)(=O)N2CCOCC2)c1	97.8%
CCCc1nc2sc3c(c2c(=O)n1NC(=O)CCCl)CCCC3	80.4%
CC(C)CC(N=C1NC(C)(C)Cc2ccccc21)C(=O)O (stereo not drawn)	111%
Cc1ccccc1N1CCN(CCCOc2ccc3c(C)cc(=O)oc3c2)CC1	94%
Cc1ccc(-n2c(CNc3ccc(F)cc3)nnc2SCC(=O)N2CCOCC2)cc1	2.59% (active)
O=C(Nc1cccc(NC(=O)c2ccco2)c1)c1cnccn1	103%
CCOc1ccc(N=C2NC(=O)S/C2=C\c2ccc(O)cc2)cc1	102%
COc1ccc(Br)cc1CN1CCN(C(=O)c2cccc(OC)c2OC)CC1	94.1%
Cc1cc(C)c2c(n1)nn1c(N3CCOCC3)cc(C)nc21	82.4%
O=C(C(NS(=O)(=O)c1cccc2nsnc12)c1ccccc1)N1CCN(c2ccccc2)CC1 (stereo not drawn)	94.9%
O=C(/C=C/NNC(=O)c1cccc(Br)c1)c1ccccc1	80.9%
Cc1cc2c(c(=O)n1Cc1ccco1)C(c1ccccc1)C(C#N)=C(N)O2 (stereo not drawn)	107%
COC(=O)CSc1nc2c(c(C3CC=CCC3)c1C#N)CCC2 (stereo not drawn)	101%
CC1=NN(/C(=N\c2nnc(C)s2)Nc2ccccc2)[C@H](c2ccc(C)cc2)S1	89.1%
COC(=O)COc1ccc(S(=O)(=O)Nc2ccc(NC(C)=O)cc2)cc1	104%
COc1ccccc1-n1nnnc1S(=O)(=O)Cc1ccc(Cl)cc1	25% (active)
O=C(NCc1ccccc1)C1CCCN(S(=O)(=O)c2cccs2)C1 (stereo not drawn)	94.6%
COC(=O)c1ccc(NC(=O)C23CC4CC(C2)CC(n2cnc(Cl)n2)(C4)C3)cc1	96.5%
